The list is a sample of the results.
PGC1a acetyl up = raises PGC1a acetylation signal in U2OS cells; U2OS PGC1a acetylation AlphaScreen, overnight; activation, % at 15.6 µM; 350,000 tested, 0.21% active; AID 651723;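 active = every replicate reaching activation of at least 50%, whatever the mean replicate activation; inconclusive = replicates that disagree or another doubt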;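 note: hits raise the AlphaScreen acetylation signal above neutral controls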
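Incubation: overnight compound treatment, 37 °C. System: U2OS cells transduced with flag-tagged PGC1a and GCN5 acetyltransferase. Detection: AlphaScreen lysate read. Compound: single-point compound dosing.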
G6PC hep suppr = PGC-1a acetylation activator altering hepatocyte G6PC expression; primary mouse hepatocytes, G6PC mRNA qPCR, forskolin; 240 tested, under 10 active; AID 743463; G6PC suppression (normalized activity, % of positive control; higher = more suppression), % at 26 µM; shares compounds with PGC1a acetyl up;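 active = dose curves showing G6PC suppression whose half-maximal dose is at most twice the top valid dose; inconclusive = flat curves with moderate negative activity, or unreliable fits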;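 note: G6PC expression relative to GAPDH housekeeping gene as delta delta Ct; 0% = median of neutral control wells and 100% = median of positive control wells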
Hep PCK1 suppr = hepatocyte PCK1 expression change via PGC-1a acetylation activation | shares compounds with PGC1a acetyl up | primary mouse hepatocytes, PCK1 mRNA qPCR, forskolin-stimulated | PCK1 expression decrease, unspecified at 26 µM | 230 tested, under 10 active;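 active = compounds lowering PCK1 expression whose fitted half-maximal concentration is at most twice the top tested dose; inconclusive = flat fit with moderate opposite-direction effect, or poor fit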;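 note: values are delta delta Ct of PCK1 relative to GAPDH; higher delta delta Ct means lower PCK1 expression so positive values indicate hits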
Hep PGC-1a down = PGC-1a acetylation activator altering hepatocyte PGC-1a expression; AID 743467; primary mouse hepatocytes, PGC-1a mRNA qPCR, forskolin; top dose 26 µM; max activity (PGC-1a expression decrease), %; shares compounds with PGC1a acetyl up; 240 tested, under 10 active;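 active = compound lowering PGC-1a expression with fitted half-maximal concentration at most twice its top tested dose; inconclusive = flat curve with moderate opposite-direction effect, or poor fit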;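 note: 0% = neutral control wells median and 100% = positive control wells median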
Active calls of the source: *; ? = inconclusive.

SMILES	PGC1a acetyl up	others
COc1ccc(Cc2nc(-c3ccc(NC(=O)c4cccnc4)cc3)no2)cc1	240*	G6PC hep suppr=-23;Hep PCK1 suppr=-4.4;Hep PGC-1a down=102
Fc1ccc(-c2nn3c(C4COc5ccccc5O4)nnc3s2)cc1 (stereo not drawn)	55*	G6PC hep suppr=39;Hep PCK1 suppr=-36;Hep PGC-1a down=79
Cc1nc2ccc(C(=O)Nc3ccccc3Cl)cc2s1	-49
COc1cc(-c2cnc3c(NC=O)cc(-c4ccccc4)cn23)cc(OC)c1OC	105*
COC(=O)c1cc(CN2C(=O)c3ccccc3C2=O)c(O)c([N+](=O)[O-])c1	-40
COc1ccc(Cl)cc1NC(=O)NCC1CCN(C(=O)OC(C)(C)C)CC1	-50
C[C@@H]1CN([C@@H](C)CO)C(=O)CCCn2cc(nn2)CO[C@H]1CN(C)C(=O)Cc1ccccc1	-56
O=C(NCc1ccc(Cl)cc1)C1CCC(CNc2c(N3CCCC3)c(=O)c2=O)CC1 (stereo not drawn)	-43	G6PC hep suppr=7;Hep PCK1 suppr=43;Hep PGC-1a down=44
Cc1ccc(C)c(N2CCN(C(=O)CCCOc3cc(=O)n(C)c4ccccc34)CC2)c1	128*
CO[C@H]1CN(C)C(=O)c2cc(NC(C)=O)ccc2OC[C@@H](C)N(CC2CCCCC2)C[C@@H]1C	-41
C[C@H](CO)N1C[C@H](C)[C@H](CN(C)S(=O)(=O)c2ccc(F)cc2)Oc2ncc(-c3cccc(C(=O)N(C)C)c3)cc2C1=O	-48
CCSc1ccccc1C(=O)NCCCn1ccnc1	-95
O=S(=O)(c1cccc(F)c1)N1CCN(Cc2cc3c(cc2Br)OCCO3)CC1	108*	G6PC hep suppr=1;Hep PCK1 suppr=53;Hep PGC-1a down=112
Cc1ccc(S(=O)(=O)NC(CC(C)C)C(=O)N2CCCCCCC2)cc1 (stereo not drawn)	64*	G6PC hep suppr=7;Hep PCK1 suppr=77;Hep PGC-1a down=77
C[C@H]1CN([C@@H](C)CO)C(=O)c2cccc(NC(=O)c3cnccn3)c2O[C@H]1CN(C)Cc1ccc(C(=O)Nc2ccccc2N)cc1	203*	G6PC hep suppr=-39;Hep PCK1 suppr=-7.5;Hep PGC-1a down=93
CC1=CC(C)(C)N2C(=O)C3(SCC(=O)N3c3ccc(F)cc3)c3cc(C)cc1c32 (stereo not drawn)	93*
O=C(CSc1nc2c(sc3ccccc32)c(=O)n1CCc1ccccc1)NCc1ccco1	-57
Cc1[nH]c2ccccc2c1C(=O)/C=C/c1ccccc1	-71
COC(=O)C12OCC34C(CC5C(C)=C(O)C(=O)CC5(C)C3C(O)C1O)OC(=O)C(OC(=O)C=C(C)C)C24 (stereo not drawn)	-49
CC(=O)c1cccc(N(C(=O)Cn2nnc3ccccc32)C(C(=O)NCc2ccccc2)c2ccccn2)c1 (stereo not drawn)	?	G6PC hep suppr=-29;Hep PCK1 suppr=-11;Hep PGC-1a down=-33
OCCN(Cc1ccccc1)CC1CCCCC1	-57
O=C1C(Nc2ccccc2)=C/C(=N/S(=O)(=O)c2cccs2)c2ccccc21	-59
Cc1ccc2c(CN(Cc3ccccc3)Cc3ccccc3)cc(=O)oc2c1	?	Hep PCK1 suppr=62;Hep PGC-1a down=75
O=C(Cc1ccccn1)NCC[C@H]1CC[C@H](NC(=O)Nc2ccc(C(F)(F)F)cc2)[C@H](CO)O1	-48
Nc1cc(N)nc(SCC(=O)Nc2ccccc2N2CCOCC2)n1	-41
SMILES	PGC1a acetyl up	others
COc1ccc(S(=O)(=O)N(C)C[C@@H]2Oc3cc(C#CC4CC4)ccc3S(=O)(=O)N([C@H](C)CO)C[C@H]2C)cc1	59*
Cc1nc(N(CCO)C2CCCCC2)c2nnn(Cc3ccccc3)c2n1	-40
O=C1c2ccc(-c3ccc4c(c3)C(=O)N(CCCO)C4=O)cc2C(=O)N1CCCO	-70
N#Cc1ccccc1COC(=O)c1ccc2c(c1)OCCO2	?	G6PC hep suppr=-9;Hep PCK1 suppr=11;Hep PGC-1a down=-16
O=C(N/N=C/c1ccc2c(c1)OCO2)c1cc(-c2ccc(F)cc2)nc2ccccc12	-49
Cc1c(CCOC(=O)CC23CC4CC(CC(C4)C2)C3)sc[n+]1Cc1ccccc1	61*
Clc1ccc(-c2csc(N3CCSCC3)n2)cc1	-45	G6PC hep suppr=-18;Hep PCK1 suppr=-17;Hep PGC-1a down=29
O=C(Nc1ccccc1)C1=C[C@@H](c2ccc(C(F)(F)F)cc2)C[C@@H](OCc2ccc(CO)cc2)O1	63*	G6PC hep suppr=16;Hep PCK1 suppr=35;Hep PGC-1a down=27
CCOC(=O)N(O)c1ccc(C=Cc2ccccc2)cc1	-49
O=C(COc1ccc(Cl)cc1)NCCCNC(=O)c1cccnc1	112*	G6PC hep suppr=-17;Hep PCK1 suppr=11;Hep PGC-1a down=58
COc1ccc(S(=O)(=O)N2CCOCC2)cc1NC(=O)CCNC(=O)c1ccc(Cl)cc1	76*	G6PC hep suppr=3;Hep PCK1 suppr=49;Hep PGC-1a down=?
C[C@@H]1CN([C@@H](C)CO)C(=O)c2c(c3ccccc3n2C)-c2ccccc2CO[C@@H]1CN(C)C(=O)Nc1ccccc1C(F)(F)F	74*	G6PC hep suppr=5;Hep PCK1 suppr=39;Hep PGC-1a down=86
CC(C)C#Cc1ccc2c(c1)O[C@@H](CN(C)C(=O)C1CC1)[C@@H](C)CN([C@@H](C)CO)S2(=O)=O	-48
C[C@H]1CCCCO[C@H](CN(C)C(=O)Nc2cccc3ccccc23)[C@@H](C)CN([C@@H](C)CO)C(=O)c2cc(N(C)C)ccc2O1	65*
O=C(NCc1cccnc1)/C(=C\c1ccc(-c2ccc(Cl)c(Cl)c2)o1)S(=O)(=O)c1ccccc1	-59
O=C(Nc1cccc(F)c1)N1CC(=O)N2[C@@H](CO)[C@@H](c3ccc(C#Cc4cccnc4)cc3)[C@@H]2C1	-41
O=c1[nH]c2nc(Cl)nc(Cl)c2[nH]1	-74
O=C(Nc1ccccc1)C1=C(c2ccccc2)S(=O)(=O)CCS1(=O)=O	104*
C[C@H]1CN([C@@H](C)CO)S(=O)(=O)c2ccc(-c3ccccc3)cc2O[C@@H]1CN(C)Cc1cccc(F)c1	-48
Cc1cc(N2CCN(C)CC2)nc(=S)[nH]1	-53
COc1ccc(S(=O)(=O)N[C@H]2CC[C@@H](CCNC(=O)c3ccccc3F)O[C@@H]2CO)cc1	-52
CO[C@@H](C(=O)N(C)C[C@H]1OCc2ccccc2-c2c(n(C)c3ccccc23)C(=O)N([C@H](C)CO)C[C@H]1C)c1ccccc1	72*	G6PC hep suppr=8;Hep PCK1 suppr=32;Hep PGC-1a down=79
CC(C)C(c1nnnn1Cc1ccccc1)N(Cc1ccco1)Cc1cccs1 (stereo not drawn)	91*	G6PC hep suppr=316;Hep PCK1 suppr=67;Hep PGC-1a down=95
C=C1C(=O)O[C@H]2[C@H]1[C@@H](O)CC(=C)[C@@H]1CC(=O)[C@@H](C)[C@H]21	72*
C#CC(=O)N(c1cc(OC)ccc1OC)C(C(=O)NC1CCCC1)c1cccs1 (stereo not drawn)	-88
SMILES	PGC1a acetyl up	others
C=C1C(=O)[C@]23C[C@H]1CC[C@H]2[C@]1(C)[C@@H](OC(C)=O)CC[C@@](C)(C(=O)OC)[C@H]1C[C@@H]3OC(C)=O	-94
NNS(=O)(=O)c1ccc(Cc2ncc(C(F)(F)F)cc2Cl)s1	-50
CCOc1ccc(N(C)S(=O)(=O)c2cc(-c3cc(C)no3)ccc2OC)cc1	54*	G6PC hep suppr=23;Hep PCK1 suppr=61;Hep PGC-1a down=57
O=C(O)CSCC(=O)NCc1ccc(Cl)cc1Cl	-41
O=C(C[C@@H]1CC[C@@H]2[C@H](COC[C@@H](O)CN2S(=O)(=O)c2ccc(Cl)cc2)O1)N[C@@H]1CCN(Cc2ccccc2)C1	-48
Cn1cccc1CC(=O)N/N=C/c1cc([N+](=O)[O-])ccc1Cl	-46
CCC(C)(CC(=O)O)CC(=O)Nc1cc(C(F)(F)F)cc(C(F)(F)F)c1 (stereo not drawn)	-68
Fc1cccc(CN2C[C@@H]3N[C@H](C2)C3c2ccc(/C=C/c3ccccc3)cc2)c1 (stereo partly drawn)	66*
Cc1ccc(-c2[nH]ncc2/C=C(\C#N)C(=O)NC2CCCCC2)cc1	-41
Cc1c(OCc2ccc(C(=O)O)cc2)ccc2c(-c3ccccc3)cc(=O)oc12	-44	G6PC hep suppr=24;Hep PCK1 suppr=45;Hep PGC-1a down=54
NC(=O)c1sc2nc3c(c(-c4cccs4)c2c1N)CCCCC3	-44
C[C@H]1CN([C@@H](C)CO)C(=O)c2cccc(NC(=O)Nc3cccc4ccccc34)c2O[C@H]1CN(C)Cc1ccc(C(=O)Nc2ccccc2N)cc1	81*	G6PC hep suppr=-38;Hep PCK1 suppr=-11;Hep PGC-1a down=-13
CCOc1cc(/C=C2\CN(C)C/C(=C\c3ccc(O)c(OCC)c3)C2=O)ccc1O	-53
CCCN(CCC)S(=O)(=O)c1ccc(C(=O)Nc2nnc(CSC)o2)cc1	-45

Screens (PubChem)
